Assay results taken from the EternaBench riboswitch data.

Test system: MS2 coat protein
Experiment: apparent Kd, MS2 coat protein; higher = weaker binding; RNA-MaP array; tryptophan 2.4 mM where present
Procedure, shortened: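 Designs were transcribed by stalled E. coli RNA polymerase on Illumina sequencing-chip clusters. They were titrated with SNAP-549-labelled MS2 coat protein from 0.7 or 1.5 nM, doubling to 3 µM, in 100 mM Tris-HCl pH 7.5, 80 mM KCl, 4 mM MgCl2, BSA, DTT, yeast tRNA and Tween-20, without and then with constant ligand. The apparent Kd is the median of filtered per-cluster fits after normalisation of green signal to red-channel RNA signal and control-cluster median Fmax.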

Sequence	apparent Kd (designed as: ON switch for tryptophan, no ligand) [nM]	apparent Kd (ligand present: tryptophan, designed as: ON switch for tryptophan) [nM]	apparent Kd (designed as: OFF switch for tryptophan, no ligand) [nM]	apparent Kd (ligand present: tryptophan, designed as: OFF switch for tryptophan) [nM]
UUAUAUACUACGGCCGCCACUGAACAUGAGGAUCACCCAUGUAAUGUUCAGAUUUUUUUUUUUUACAGGACCGGGUAGAAUUAAA	159	133	–	–
UUCACAUGGUAUGAAUAUACAUACAAGAAACGAGGACCGGUACGGCCGCCACUCGUGCCGGAAACAUGAGGAUCACCCAUGUGUU	–	–	37	45.4
